# Test results published in ChEMBL document CHEMBL5338764, “Prodrug Strategies for the Development of β-l-5-((E)-2-Bromovinyl)-1-((2S,4S)-2-(hydroxymethyl)-1,3-(dioxolane-4-yl))uracil (l-BHDU) against Varicella Zoster Virus (VZV)” (J Med Chem, 2023).
# What was measured:
# [1] = Selectivity index, ratio of CC50 for human ARPE-19 cells to EC50 for VZV infected human ARPE-19 cells; format: toxicity; conditions: VZV infected ARPE-19 cells, read-out: Selectivity Index
# Human alphaherpesvirus 3 [2] = experiment: Antiviral activity against VZV infected HFF cells assessed as reduction in viral replication; format: functional, organism-based; conditions: Human alphaherpesvirus 3, HFF
# [3] = Drug concentration in BALB/c mouse plasma at 11.4 mg/kg, po via gavage measured after 20 mins by LC-MS/MS analysis; format: ADME, organism-based
# Method in brief: (§1)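 BALB/c mice of both sexes (N = 15 per sex per group) received a single oral gavage dose: 11.4 mg/kg L-BHDU or an equimolar 22.5 mg/kg of the POM prodrug, in Cremophor–DMSO–saline (1:1:8). Three mice per group were bled by cardiac puncture under isoflurane at 20, 40, 60 and 120 min into heparin. Plasma (AZT internal standard, 20 ng/mL) was methanol-precipitated and L-BHDU quantified by LC-MS/MS (negative ESI).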
# [4] = Drug concentration in BALB/c mouse plasma at 11.4 mg/kg, po via gavage measured after 40 mins by LC-MS/MS analysis; format: ADME, organism-based; method in brief: as §1
# [5] = Selectivity index, ratio of CC50 for HFF cells to EC50 for VZV infected HFF cells; format: toxicity; conditions: human, read-out: Selectivity Index
# [6] = Drug concentration in BALB/c mouse plasma at 11.4 mg/kg, po via gavage measured after 60 mins by LC-MS/MS analysis; format: ADME, organism-based; method in brief: as §1
# HFF = experiment: Cytotoxicity against HFF cells assessed as cell growth inhibition upto 200 uM; format: toxicity, cell-based; conditions: human
# [7] = Prodrug conversion in mouse liver homogenate assessed as concentration of L-BHDU formation at 0.3 ug/ml measured after 10 mins by LC-MS/MS analysis; format: ADME, tissue-based; conditions: dose 0.3 µg/ml
# Method in brief: (§2)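 Liver homogenate from untreated BALB/c mice was spiked with prodrug at 0.3 μg/mL, with azidothymidine internal standard at 20 ng/mL final, and incubated at 37 °C. Reactions were stopped with 2 volumes of methanol at 0, 2, 4, 10, 30 and 60 min. Supernatants were dried and reconstituted in 50% methanol. Prodrug, L-BHDU and L-BHDU-MP were quantified by LC-MS/MS against calibration curves.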
# [8] = Prodrug conversion in mouse liver homogenate assessed as concentration of L-BHDU formation at 0.3 ug/ml measured immediately by LC-MS/MS analysis; format: ADME, tissue-based; conditions: dose 0.3 µg/ml; method in brief: as §2
# [9] = Prodrug conversion in mouse liver homogenate assessed as concentration of L-BHDU formation at 0.3 ug/ml measured after 2 mins by LC-MS/MS analysis; format: ADME, tissue-based; conditions: dose 0.3 µg/ml; method in brief: as §2
# [10] = Stability in mouse liver homogenate assessed as compound remaining at 0.3 ug/ml measured immediately by LC-MS/MS analysis; format: ADME, tissue-based; conditions: tissue homogenate, dose 0.3 µg/ml; method in brief: as §2
# [11] = Prodrug conversion in BALB/c mouse assessed as concentration of L-BHDU formation at 22.5 mg/kg, po via gavage measured after 120 mins by LC-MS/MS analysis; format: ADME, organism-based; conditions: in vivo, 2 h; method in brief: as §1
# [12] = Prodrug conversion in mouse liver homogenate assessed as concentration of L-BHDU formation at 0.3 ug/ml measured after 30 mins by LC-MS/MS analysis; format: ADME, tissue-based; conditions: 0.5 h, dose 0.3 µg/ml; method in brief: as §2
# [13] = Prodrug conversion in BALB/c mouse assessed as concentration of L-BHDU formation at 22.5 mg/kg, po via gavage measured after 40 mins by LC-MS/MS analysis; format: ADME, organism-based; conditions: in vivo; method in brief: as §1
# [14] = Prodrug conversion in BALB/c mouse assessed as concentration of L-BHDU formation at 22.5 mg/kg, po via gavage measured after 20 mins by LC-MS/MS analysis; format: ADME, organism-based; conditions: in vivo; method in brief: as §1
# [15] = Stability in mouse liver homogenate assessed as compound remaining at 0.3 ug/ml measured after 10 mins by LC-MS/MS analysis; format: ADME, tissue-based; conditions: tissue homogenate, dose 0.3 µg/ml; method in brief: as §2
# [16] = Stability in mouse liver homogenate assessed as compound remaining at 0.3 ug/ml measured after 2 mins by LC-MS/MS analysis; format: ADME, tissue-based; conditions: tissue homogenate, dose 0.3 µg/ml; method in brief: as §2
# [17] = Prodrug conversion in BALB/c mouse assessed as concentration of L-BHDU formation at 22.5 mg/kg, po via gavage measured immediately by LC-MS/MS analysis; format: ADME, organism-based; conditions: in vivo
# [18] = Stability of compound in intestinal juice; format: ADME; conditions: simulated gi fluid
# [19] = Stability in mouse liver homogenate assessed as compound remaining at 0.3 ug/ml measured after 30 mins by LC-MS/MS analysis; format: ADME, tissue-based; conditions: tissue homogenate, 0.5 h, dose 0.3 µg/ml; method in brief: as §2
# [20] = Prodrug conversion in BALB/c mouse assessed as concentration of L-BHDU formation at 22.5 mg/kg, po via gavage measured after 60 mins by LC-MS/MS analysis; format: ADME, organism-based; conditions: in vivo, 1 h; method in brief: as §1
# [21] = Prodrug conversion in mouse liver homogenate assessed as concentration of L-BHDU formation at 0.3 ug/ml measured after 60 mins by LC-MS/MS analysis; format: ADME, tissue-based; conditions: in vitro, 1 h; method in brief: as §2
# [22] = Prodrug conversion in BALB/c mouse assessed as Tmax of L-BHDU at 22.5 mg/kg, po via gavage measured upto 120 mins by LC-MS/MS analysis; format: ADME, organism-based; conditions: in vivo, 2 h; method in brief: as §1
# [23] = Prodrug conversion in mouse liver homogenate assessed as concentration of L-BHDU formation at 0.3 ug/ml measured after 4 mins by LC-MS/MS analysis; format: ADME, tissue-based; conditions: dose 0.3 µg/ml; method in brief: as §2
# [24] = Prodrug conversion in BALB/c mouse assessed as AUC of L-BHDU at 22.5 mg/kg, po via gavage measured upto 120 mins by LC-MS/MS analysis; format: ADME, organism-based; parameters: time < 120 min, dose 22.5 mg/kg, route po; conditions: in vivo, 2 h; method in brief: as §1
# [25] = Stability in mouse liver homogenate assessed as compound remaining at 0.3 ug/ml measured after 4 mins by LC-MS/MS analysis; format: ADME, tissue-based; conditions: tissue homogenate, dose 0.3 µg/ml; method in brief: as §2
# [26] = Stability of compound in gastric juice; format: ADME; conditions: simulated gi fluid
# [27] = Prodrug conversion in BALB/c mouse assessed as Cmax of L-BHDU at 22.5 mg/kg, po via gavage measured upto 120 mins by LC-MS/MS analysis; format: ADME, organism-based; parameters: dose 22.5 mg/kg, time < 120 min, route po; conditions: in vivo, 2 h; method in brief: as §1
# Human alphaherpesvirus 3 [28] = experiment: Antiviral activity against VZV expressing ORF57-TS mutant infected human ARPE-19 cells assessed as reduction in viral replication treated for 72 hrs by bioluminescence imaging analysis; format: functional, organism-based; conditions: Human alphaherpesvirus 3, ARPE-19, 72 h
# Human alphaherpesvirus 3 [29] = experiment: Antiviral activity against VZV infected human ARPE-19 cells assessed as reduction in viral replication treated for 72 hrs by bioluminescence imaging analysis; format: functional, organism-based; conditions: Human alphaherpesvirus 3, ARPE-19, 72 h
# [30] = Cytotoxicity against human ARPE-19 cells assessed as reduction in cell viability treated for 72 hrs by neutral red assay; format: toxicity, cell-based
# Method in brief: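 ARPE-19 cells (DMEM, 10% heat-inactivated FBS, penicillin-streptomycin, amphotericin B; used within 30 passages) seeded 3 d, then exposed 72 h to a concentration range, higher than in antiviral runs, under the same conditions. Viability read by neutral red dye uptake; staurosporine as cell-death control. […] DMSO stocks diluted in DMSO and/or medium.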
# [31] = Cytotoxicity against HFF cells assessed as reduction in cell viability; format: toxicity, cell-based; conditions: human
# Human alphaherpesvirus 3 [32] = experiment: Antiviral activity against VZV expressing ORF57-Luc infected human ARPE-19 cells assessed as reduction in viral replication treated for 72 hrs by bioluminescence imaging analysis; format: functional, organism-based; conditions: Human alphaherpesvirus 3, ARPE-19, 72 h
# Human alphaherpesvirus 3 [33] = experiment: Antiviral activity against VZV expressing ORF57-TK mutant infected human ARPE-19 cells assessed as reduction in viral replication treated for 72 hrs by bioluminescence imaging analysis; format: functional, organism-based; conditions: Human alphaherpesvirus 3, ARPE-19, 72 h
# Human alphaherpesvirus 3 [34] = experiment: Antiviral activity against VZV expressing ORF57-TKTS mutant infected human ARPE-19 cells assessed as reduction in viral replication treated for 72 hrs by bioluminescence imaging analysis; format: functional, organism-based; conditions: Human alphaherpesvirus 3, ARPE-19, 72 h
structure (smiles),measurement,setting,value
O=c1[nH]c(=O)n([C@@H]2CO[C@H](CO)O2)cc1/C=C/Br,selectivity ratio,[1],> 3880
same,EC50,Human alphaherpesvirus 3 [2],250 nM
same,concentration at 20 min,[3],5620 ng/mL
same,concentration at 40 min,[4],4500 ng/mL
same,selectivity ratio,[5],> 909
same,concentration at 1 h,[6],6180 ng/mL
same,Activity,HFF,Non-Toxic
N[C@H](Cc1ccccc1)C(=O)OC[C@H]1OC[C@@H](n2cc(/C=C/Br)c(=O)[nH]c2=O)O1,selectivity ratio,[1],> 3480
CC(C)C[C@H](N)C(=O)OC[C@H]1OC[C@@H](n2cc(/C=C/Br)c(=O)[nH]c2=O)O1,selectivity ratio,[1],> 2420
NCC(=O)OC[C@H]1OC[C@@H](n2cc(/C=C/Br)c(=O)[nH]c2=O)O1,selectivity ratio,[1],> 2130
CC[C@H](C)[C@H](N)C(=O)OC[C@H]1OC[C@@H](n2cc(/C=C/Br)c(=O)[nH]c2=O)O1,selectivity ratio,[1],> 1520
C[C@@H](N)C(=O)OC[C@H]1OC[C@@H](n2cc(/C=C/Br)c(=O)[nH]c2=O)O1,selectivity ratio,[1],> 2960
NC(=O)CC[C@H](N)C(=O)OC[C@H]1OC[C@@H](n2cc(/C=C/Br)c(=O)[nH]c2=O)O1,selectivity ratio,[1],> 794
CC(C)(C)C(=O)OCOP(=O)(OCOC(=O)C(C)(C)C)OC[C@H]1OC[C@@H](n2cc(/C=C/Br)c(=O)[nH]c2=O)O1,Drug metabolism,[7],0.359 µg/mL
same,Drug metabolism,[8],0.016 µg/mL
same,selectivity ratio,[1],> 2810
same,Drug metabolism,[9],0.055 µg/mL
same,Stability,[10],0.599 µg/mL
same,Drug metabolism,[11],10.608 µg/mL
same,Drug metabolism,[12],1.385 µg/mL
same,Drug metabolism,[13],14.044 µg/mL
same,Drug metabolism,[14],8.69 µg/mL
same,Stability,[15],4.488 µg/mL
same,Stability,[16],3.094 µg/mL
same,Drug metabolism,[17],0 µg/mL
same,Stability,[18],Stable
same,Stability,[19],3.777 µg/mL
same,Drug metabolism,[20],13.543 µg/mL
same,Drug metabolism,[21],1.961 µg/mL
same,Tmax,[22],40 min
same,Drug metabolism,[23],0.142 µg/mL
same,AUC,[24],1680 µg·min/mL
same,Stability,[25],4.569 µg/mL
same,Stability,[26],Stable
same,Cmax,[27],10.6 µg/mL
same,EC50,Human alphaherpesvirus 3 [28],1 nM
N[C@@H](Cc1c[nH]c2ccccc12)C(=O)OC[C@H]1OC[C@@H](n2cc(/C=C/Br)c(=O)[nH]c2=O)O1,selectivity ratio,[1],> 1550
O=C(OC[C@H]1OC[C@@H](n2cc(/C=C/Br)c(=O)[nH]c2=O)O1)[C@@H]1CCCN1,selectivity ratio,[1],> 1930
CCCCCCCCCCCCCCCCOCCCOP(=O)(OC[C@H]1OC[C@@H](n2cc(/C=C/Br)c(=O)[nH]c2=O)O1)Oc1ccccc1 (stereo not given in full),selectivity ratio,[1],35
same,EC50,Human alphaherpesvirus 3 [29],526 nM
same,CC50 at 72 h,[30],18.5 µM
CC(C)[C@H](N)C(=O)OC[C@H]1OC[C@@H](n2cc(/C=C/Br)c(=O)[nH]c2=O)O1,selectivity ratio,[1],> 709
CC(C)(N)C(=O)OC[C@H]1OC[C@@H](n2cc(/C=C/Br)c(=O)[nH]c2=O)O1,selectivity ratio,[1],> 2600
CC(C)[C@@H](N)C(=O)OC[C@H]1OC[C@@H](n2cc(/C=C/Br)c(=O)[nH]c2=O)O1,CC50,[31],> 200 µM
same,selectivity ratio,[1],> 3320
CC(C)C(=O)OCOP(=O)(OCOC(=O)C(C)C)OC[C@H]1OC[C@@H](n2cc(/C=C/Br)c(=O)[nH]c2=O)O1,EC50,Human alphaherpesvirus 3 [32],40 nM
same,selectivity ratio,[1],> 2920
same,EC50,Human alphaherpesvirus 3 [33],> 2000 nM
same,EC50,Human alphaherpesvirus 3 [29],34 nM
same,EC50,Human alphaherpesvirus 3 [34],> 2000 nM
same,CC50 at 72 h,[30],> 100 µM
same,EC50,Human alphaherpesvirus 3 [28],8 nM
N[C@@H](Cc1ccc(O)cc1)C(=O)OC[C@H]1OC[C@@H](n2cc(/C=C/Br)c(=O)[nH]c2=O)O1,selectivity ratio,[1],> 826
CCCCCCCCCCCCCCCCCCOCCOP(=O)(OC[C@H]1OC[C@@H](n2cc(/C=C/Br)c(=O)[nH]c2=O)O1)Oc1ccccc1 (stereo not given in full),EC50,Human alphaherpesvirus 3 [32],820 nM
same,selectivity ratio,[1],339
same,EC50,Human alphaherpesvirus 3 [33],> 2000 nM
same,EC50,Human alphaherpesvirus 3 [29],100 nM
same,EC50,Human alphaherpesvirus 3 [34],> 2000 nM
same,CC50 at 72 h,[30],33.9 µM
same,EC50,Human alphaherpesvirus 3 [28],1 nM
